Calls of active or inactive are those of the source. No cut-off for these calls is given here.
Experiments:
[1] = target: Muscarinic acetylcholine receptor M2 and M4 (Homo sapiens) (UniProt P08173+P08172); assay: Selectivity ratio of Ki for displacement of [3H]-NMS from human muscarinic M4 receptor to Ki for displacement of [3H]-NMS from human muscarinic M2 receptor; format: protein assay
Outline: (§1)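 Membranes from CHO cells transfected with human M1–M5 receptors; competition binding against the orthosteric antagonist [3H]-N-methylscopolamine. Ki values were taken from the competition curves. Ratios divide the Ki at M1, M3, M4 or M5 by the Ki at M2 from the same assay.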

[2] = target: Muscarinic acetylcholine receptor M2 and M5 (Homo sapiens) (UniProt P08172+P08912); assay: Selectivity ratio of Ki for displacement of [3H]-NMS from human muscarinic M5 receptor to Ki for displacement of [3H]-NMS from human muscarinic M2 receptor; format: protein assay; outline: as §1
Sequence of Muscarinic acetylcholine receptor M2 and M5 (Homo sapiens) (P08912 whole entry, looked up, one chain of several): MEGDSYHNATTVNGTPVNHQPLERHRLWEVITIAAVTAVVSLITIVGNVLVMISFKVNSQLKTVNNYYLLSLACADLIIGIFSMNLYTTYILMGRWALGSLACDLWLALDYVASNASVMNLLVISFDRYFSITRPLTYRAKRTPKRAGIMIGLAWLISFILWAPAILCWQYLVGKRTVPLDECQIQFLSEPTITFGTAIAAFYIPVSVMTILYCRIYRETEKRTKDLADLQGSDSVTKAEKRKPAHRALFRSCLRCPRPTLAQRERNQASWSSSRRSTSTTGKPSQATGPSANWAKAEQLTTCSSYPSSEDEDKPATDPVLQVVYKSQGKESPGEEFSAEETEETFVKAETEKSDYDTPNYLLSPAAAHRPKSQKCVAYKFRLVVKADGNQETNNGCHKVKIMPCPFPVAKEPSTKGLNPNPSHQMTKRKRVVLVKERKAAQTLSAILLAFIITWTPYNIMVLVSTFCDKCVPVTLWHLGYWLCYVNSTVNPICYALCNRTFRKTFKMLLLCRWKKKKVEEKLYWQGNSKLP

[3] = target: T1, Muscarinic acetylcholine receptor M2 (Homo sapiens, UniProt P08172); assay: Displacement of [3H]-NMS from human muscarinic M2 receptor expressed in CHO cells; format: cell-based; outline: as §1
T1 sequence (P08172 whole entry): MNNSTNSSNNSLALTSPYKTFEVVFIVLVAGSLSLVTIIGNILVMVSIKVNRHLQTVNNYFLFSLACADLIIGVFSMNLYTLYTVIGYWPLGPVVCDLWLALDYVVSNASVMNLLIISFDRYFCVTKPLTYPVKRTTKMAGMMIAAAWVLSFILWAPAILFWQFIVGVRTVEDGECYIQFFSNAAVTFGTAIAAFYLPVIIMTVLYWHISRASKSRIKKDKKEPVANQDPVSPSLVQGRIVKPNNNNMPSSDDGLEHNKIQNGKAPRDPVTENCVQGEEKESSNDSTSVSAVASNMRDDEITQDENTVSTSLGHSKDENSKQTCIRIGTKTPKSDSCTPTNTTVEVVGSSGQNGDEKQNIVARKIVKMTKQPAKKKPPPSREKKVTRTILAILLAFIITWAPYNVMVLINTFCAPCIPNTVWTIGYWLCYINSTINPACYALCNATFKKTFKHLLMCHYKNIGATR

[4] = target: Muscarinic acetylcholine receptors; M1 & M2 (Homo sapiens) (UniProt P11229+P08172); assay: Selectivity ratio of Ki for displacement of [3H]-NMS from human muscarinic M1 receptor to Ki for displacement of [3H]-NMS from human muscarinic M2 receptor; format: protein assay; outline: as §1
[5] = target: Muscarinic acetylcholine receptors; M2 & M3 (Homo sapiens) (UniProt P20309+P08172); assay: Selectivity ratio of Ki for displacement of [3H]-NMS from human muscarinic M3 receptor to Ki for displacement of [3H]-NMS from human muscarinic M2 receptor; format: protein assay; outline: as §1
[6] = target: T2, Muscarinic acetylcholine receptor M2 (Homo sapiens) (UniProt P08172); settings: HEK293T, filed as antagonist
T2 sequence (whole entry): T1 sequence (P08172 whole entry)

[7] = Selectivity ratio of Ki for binding affinity to M3 receptor (unknown origin) to Ki for displacement of [3H]-Pirenzepine from human muscarinic M2 receptor
[8] = Selectivity ratio of Ki for binding affinity to M5 receptor (unknown origin) to Ki for displacement of [3H]-Pirenzepine from human muscarinic M2 receptor
[9] = Selectivity ratio of Ki for binding affinity to M4 receptor (unknown origin) to Ki for displacement of [3H]-Pirenzepine from human muscarinic M2 receptor
[10] = Selectivity ratio of Ki for binding affinity to M1 receptor (unknown origin) to Ki for displacement of [3H]-Pirenzepine from human muscarinic M2 receptor
[11] = Photostability of compound in PBS buffer at 4 W/450 nm measured after 10 mins; format: physicochemical
Outline: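 Probe in PBS (pH 7) under continuous light (4 W, 450 nm); fluorescence intensity was followed over irradiation time up to 10 min.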

[12] = target: T2, Muscarinic acetylcholine receptor M2 (Homo sapiens); assay: Binding affinity to human M2 receptor expressed in HEK293T cells measured for 3 min by confocal microscopic analysis; format: cell-based; settings: filed as antagonist
[13] = target: T2, Muscarinic acetylcholine receptor M2 (Homo sapiens); assay: Binding affinity to human M2 receptor expressed in HEK293T cells by confocal microscopic analysis; format: cell-based
[14] = target: T2, Muscarinic acetylcholine receptor M2 (Homo sapiens); assay: Binding affinity to N-terminal human M2 receptor expressed in HEK293T cell pretreated for 5 mins in presence of atropine by BRET assay; format: cell-based; settings: filed as antagonist, dose <= 1000.0 nM
[15] = target: T2, Muscarinic acetylcholine receptor M2 (Homo sapiens); assay: Binding affinity to human M2 receptor expressed in HEK293T cells by two-photon microscopic analysis; format: cell-based; settings: filed as antagonist
[16] = target: T2, Muscarinic acetylcholine receptor M2 (Homo sapiens); assay: Binding affinity to human M2 receptor expressed in HEK293T cell membrane cells by STED microscopic analysis; format: cell membranes; settings: filed as antagonist

Ratio Ki [1] | Ratio Ki [2] | Ki [3] | Ratio Ki [4] | Ratio Ki [5] | SMILES | further results
2.8 | 132 | 1 nM | 5 | 66 | Cc1cc(/C=C/c2cc3c4c(c2)CCCN4CCC3)cc(C)[n+]1CCN1CCN(CCCCC2CCN(CC(=O)N3c4ccccc4NC(=O)c4ccccc43)CC2)CC1 | –
3.2 | 126 | 3.2 nM | 4 | 50.1 | Cc1cc(/C=C/C=C/c2ccc(N(C)C)cc2)cc(C)[n+]1CCN1CCN(CCCCC2CCN(CC(=O)N3c4ccccc4NC(=O)c4ccccc43)CC2)CC1 | –
4.1 | 741 | 0.2 nM | 10.7 | 339 | CN(C)c1ccc2c(-c3ccc(C(=O)NCCN4CCN(CCCCC5CCN(CC(=O)N6c7ccccc7NC(=O)c7ccccc76)CC5)CC4)cc3C(=O)[O-])c3ccc(=[N+](C)C)cc-3oc2c1 | –
2 | 155 | 1.7 nM | 3.4 | 72.4 | CN(C)c1ccc2c(-c3ccc(C(=O)NCCNC(=O)CCc4cn(CCCCC5CCN(CC(=O)N6c7ccccc7NC(=O)c7ccccc76)CC5)cn4)cc3C(=O)[O-])c3ccc(=[N+](C)C)cc-3oc2c1 | –
– | – | – | – | – | Nc1ccccc1C(=O)N1CCC(N2CCC(Cc3ccc(S(=O)(=O)c4cccc(Cl)c4)cc3)CC2)CC1 | Ka [6]: 8.06 10^3/s/M
1.9 | 30.1 | 1.3 nM | 5.2 | 51.3 | Cc1cc(/C=C/c2cc3c4c(c2)CCCN4CCC3)cc(C)[n+]1CCNC(=O)CCc1cn(CCCCC2CCN(CC(=O)N3c4ccccc4NC(=O)c4ccccc43)CC2)cn1 | –
4.7 | 77.6 | 0.9 nM | 5.4 | 93.3 | Cc1cc(/C=C/C=C/c2ccc(N(C)C)cc2)cc(C)[n+]1CCNC(=O)CCc1cn(CCCCC2CCN(CC(=O)N3c4ccccc4NC(=O)c4ccccc43)CC2)cn1 | –
– | – | – | – | – | CCN(CC)CC1CCCCN1CC(=O)N1c2ccccc2C(=O)Nc2cccnc21 (stereo not given) | Ratio Ki [7]: 16; Ratio Ki [8]: 44; Ratio Ki [9]: 4; Ratio Ki [10]: 7
– | – | – | – | – | CCCC(C)(C)C(=O)N(CC)CCCC1CCN(CC(=O)N2c3ccc(Cl)cc3C(=O)Nc3cccnc32)CC1 | Ratio Ki [7]: 26; Ratio Ki [8]: 48; Ratio Ki [9]: 6; Ratio Ki [10]: 355
39.8 | 200 | 0.8 nM | 6.3 | 200 | CC1(C)C(/C=C/C=C/C=C2/N(CCCCCC(=O)NCCNC(=O)CCc3cn(CCCCC4CCN(CC(=O)N5c6ccccc6NC(=O)c6ccccc65)CC4)cn3)c3cccc(S(=O)(=O)O)c3C2(C)C)=[N+](CCCCS(=O)(=O)[O-])c2ccccc21 | –
0.6 | 14.5 | 0.7 nM | 1.4 | 53.7 | O=C(CCCCCNC(=O)COc1ccc(/C=C/C2=[N+]3C(=Cc4ccc(-c5cccs5)n4[B-]3(F)F)C=C2)cc1)NCCNC(=O)CCc1cn(CCCCC2CCN(CC(=O)N3c4ccccc4NC(=O)c4ccccc43)CC2)cn1 | –
– | – | – | – | – | O=C(CCOCCOCCNC(=O)c1ccc(-c2c3cc(F)c(=O)cc-3oc3cc(O)c(F)cc23)c(C(=O)O)c1)NCCOCCOCCNc1ccccc1C(=O)N1CCC(N2CCC(Cc3ccc(S(=O)(=O)c4cccc(Cl)c4)cc3)CC2)CC1 | Stability [11]: Stable; Activity [12]: Active; Activity [13]: inactive; Activity [14]: Dose-dependent-effect; Activity [15]: Active; Activity [16]: Active

— ChEMBL document CHEMBL6109171, “Design, Synthesis, and Evaluation of a New Fluorescent Ligand for the M2 Muscarinic Acetylcholine Receptor” (ACS Med Chem Lett, 2025)
